From ChEMBL document CHEMBL5058577, “EUbOPEN Chemogenomics Library 2 (Multiplex)” (2022)

Test system: HEK-293T
Assay: Multiplex assay against HEK293T
Type: toxicity, cell-based
Conditions: human
Method in brief: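 Live cells were stained at seeding with Hoechst33342, BioTracker Green Microtubule Cytoskeleton Dye, MitoTracker Red and Annexin V Alexa Fluor 680, then imaged on a CQ1 microscope at 37°C and 5% CO2 after compound addition. CellPathfinder machine-learning gating split cells into Hoechst high-intensity objects or normal cells. Normal cells were split into healthy, pyknosed or fragmented nuclei, and pyknosed cells into mitotic or apoptotic. Tubulin, mitochondrial-mass and membrane-permeability phenotypes are per cents of healthy-nucleus cells.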

[1] = 12 h, 1 µM, compound concentration 1 uM, replicate 1
[2] = 12 h, 1 µM, compound concentration 1 uM, replicate 2
[3] = 12 h, 10 µM, compound concentration 10 uM, replicate 1
[4] = 12 h, 10 µM, compound concentration 10 uM, replicate 2
[5] = 24 h, 1 µM, compound concentration 1 uM, replicate 1
[6] = 24 h, 1 µM, compound concentration 1 uM, replicate 2
[7] = 24 h, 10 µM, compound concentration 10 uM, replicate 1
[8] = 24 h, 10 µM, compound concentration 10 uM, replicate 2
[9] = 48 h, 1 µM, compound concentration 1 uM, replicate 1
[10] = 48 h, 1 µM, compound concentration 1 uM, replicate 2
[11] = 48 h, 10 µM, compound concentration 10 uM, replicate 1
[12] = 48 h, 10 µM, compound concentration 10 uM, replicate 2

COc1cc(NC(=O)CCN2CCC(OC(=O)Nc3ccccc3-c3ccccc3)CC2)c(Cl)cc1CNC[C@H](O)c1ccc(O)c2[nH]c(=O)ccc12 [BATEFENTEROL]
Population Apoptotic (%) [1]: 42%
Population Fragmented Nuclei (%) [1]: 4%
Population Healthy Nuclei (%) [1]: 81%
Population Hoechst High Intensity Objects (%) [1]: 7%
Population Membrane Permeable-Phenotype (%) [1]: 0%
Population Mitochondria Different-Phenotype (%) [1]: 65%
Population Mitotic Cells (%) [1]: 57%
Population Normal (%) [1]: 92%
Population Pyknosed Nuclei (%) [1]: 14%
Population Tubulin-Different-Phenotype (%) [1]: 44%
Total Cell Count [1]: 420
Population Apoptotic (%) [2]: 47%
Population Fragmented Nuclei (%) [2]: 3%
Population Healthy Nuclei (%) [2]: 78%
Population Hoechst High Intensity Objects (%) [2]: 8%
Population Mitochondria Different-Phenotype (%) [2]: 84%
Population Mitotic Cells (%) [2]: 52%
Population Normal (%) [2]: 91%
Population Pyknosed Nuclei (%) [2]: 17%
Population Tubulin-Different-Phenotype (%) [2]: 41%
Total Cell Count [2]: 285
Population Apoptotic (%) [3]: 100%
Population Fragmented Nuclei (%) [3]: 90%
Population Healthy Nuclei (%) [3]: 0%
Population Hoechst High Intensity Objects (%) [3]: 31%
Population Membrane Permeable-Phenotype (%) [3]: 0%
Population Mitochondria Different-Phenotype (%) [3]: 0%
Population Mitotic Cells (%) [3]: 0%
Population Normal (%) [3]: 68%
Population Pyknosed Nuclei (%) [3]: 9%
Population Tubulin-Different-Phenotype (%) [3]: 0%
Total Cell Count [3]: 16
Population Apoptotic (%) [4]: 52%
Population Fragmented Nuclei (%) [4]: 5%
Population Healthy Nuclei (%) [4]: 72%
Population Hoechst High Intensity Objects (%) [4]: 11%
Population Membrane Permeable-Phenotype (%) [4]: 1%
Population Mitochondria Different-Phenotype (%) [4]: 87%
Population Mitotic Cells (%) [4]: 47%
Population Normal (%) [4]: 88%
Population Pyknosed Nuclei (%) [4]: 22%
Population Tubulin-Different-Phenotype (%) [4]: 67%
Total Cell Count [4]: 303
Population Apoptotic (%) [5]: 44%
Population Fragmented Nuclei (%) [5]: 9%
Population Healthy Nuclei (%) [5]: 77%
Population Hoechst High Intensity Objects (%) [5]: 5%
Population Membrane Permeable-Phenotype (%) [5]: 0%
Population Mitochondria Different-Phenotype (%) [5]: 59%
Population Mitotic Cells (%) [5]: 55%
Population Normal (%) [5]: 94%
Population Pyknosed Nuclei (%) [5]: 12%
Population Tubulin-Different-Phenotype (%) [5]: 35%
Total Cell Count [5]: 527
Population Apoptotic (%) [6]: 41%
Population Fragmented Nuclei (%) [6]: 7%
Population Healthy Nuclei (%) [6]: 82%
Population Hoechst High Intensity Objects (%) [6]: 8%
Population Mitochondria Different-Phenotype (%) [6]: 65%
Population Mitotic Cells (%) [6]: 58%
Population Normal (%) [6]: 91%
Population Pyknosed Nuclei (%) [6]: 9%
Population Tubulin-Different-Phenotype (%) [6]: 27%
Total Cell Count [6]: 403
Population Apoptotic (%) [7]: 0%
Population Fragmented Nuclei (%) [7]: 87%
Population Healthy Nuclei (%) [7]: 12%
Population Hoechst High Intensity Objects (%) [7]: 33%
Population Membrane Permeable-Phenotype (%) [7]: 0%
Population Mitochondria Different-Phenotype (%) [7]: 100%
Population Mitotic Cells (%) [7]: 0%
Population Normal (%) [7]: 66%
Population Pyknosed Nuclei (%) [7]: 0%
Population Tubulin-Different-Phenotype (%) [7]: 100%
Total Cell Count [7]: 12
Population Apoptotic (%) [8]: 56%
Population Fragmented Nuclei (%) [8]: 6%
Population Healthy Nuclei (%) [8]: 73%
Population Hoechst High Intensity Objects (%) [8]: 7%
Population Mitochondria Different-Phenotype (%) [8]: 89%
Population Mitotic Cells (%) [8]: 43%
Population Normal (%) [8]: 93%
Population Pyknosed Nuclei (%) [8]: 19%
Population Tubulin-Different-Phenotype (%) [8]: 78%
Total Cell Count [8]: 357
Population Apoptotic (%) [9]: 35%
Population Fragmented Nuclei (%) [9]: 15%
Population Healthy Nuclei (%) [9]: 75%
Population Hoechst High Intensity Objects (%) [9]: 3%
Population Membrane Permeable-Phenotype (%) [9]: 0%
Population Mitochondria Different-Phenotype (%) [9]: 36%
Population Mitotic Cells (%) [9]: 65%
Population Normal (%) [9]: 96%
Population Pyknosed Nuclei (%) [9]: 8%
Population Tubulin-Different-Phenotype (%) [9]: 17%
Total Cell Count [9]: 744
Population Apoptotic (%) [10]: 51%
Population Fragmented Nuclei (%) [10]: 13%
Population Healthy Nuclei (%) [10]: 79%
Population Mitochondria Different-Phenotype (%) [10]: 42%
Population Mitotic Cells (%) [10]: 48%
Population Pyknosed Nuclei (%) [10]: 6%
Total Cell Count [10]: 547
Population Apoptotic (%) [11]: 100%
Population Fragmented Nuclei (%) [11]: 58%
Population Healthy Nuclei (%) [11]: 25%
Population Hoechst High Intensity Objects (%) [11]: 7%
Population Membrane Permeable-Phenotype (%) [11]: 0%
Population Mitochondria Different-Phenotype (%) [11]: 66%
Population Mitotic Cells (%) [11]: 0%
Population Normal (%) [11]: 92%
Population Pyknosed Nuclei (%) [11]: 16%
Population Tubulin-Different-Phenotype (%) [11]: 66%
Total Cell Count [11]: 13
Population Apoptotic (%) [12]: 57%
Population Fragmented Nuclei (%) [12]: 11%
Population Healthy Nuclei (%) [12]: 76%
Population Mitochondria Different-Phenotype (%) [12]: 76%
Population Mitotic Cells (%) [12]: 42%
Population Pyknosed Nuclei (%) [12]: 11%
Population Tubulin-Different-Phenotype (%) [12]: 74%
Total Cell Count [12]: 427

N#Cc1c(N)nc(SCc2csc(-c3ccc(Cl)cc3)n2)c(C#N)c1-c1ccc(OCCO)cc1 [CAPADENOSON]
Population Apoptotic (%) [1]: 36%
Population Fragmented Nuclei (%) [1]: 6%
Population Healthy Nuclei (%) [1]: 79%
Population Hoechst High Intensity Objects (%) [1]: 8%
Population Membrane Permeable-Phenotype (%) [1]: 0%
Population Mitochondria Different-Phenotype (%) [1]: 59%
Population Mitotic Cells (%) [1]: 63%
Population Normal (%) [1]: 91%
Population Pyknosed Nuclei (%) [1]: 13%
Population Tubulin-Different-Phenotype (%) [1]: 44%
Total Cell Count [1]: 373
Population Apoptotic (%) [2]: 54%
Population Healthy Nuclei (%) [2]: 80%
Population Hoechst High Intensity Objects (%) [2]: 4%
Population Mitochondria Different-Phenotype (%) [2]: 60%
Population Mitotic Cells (%) [2]: 45%
Population Normal (%) [2]: 95%
Population Pyknosed Nuclei (%) [2]: 12%
Population Tubulin-Different-Phenotype (%) [2]: 34%
Total Cell Count [2]: 375
Population Apoptotic (%) [3]: 57%
Population Fragmented Nuclei (%) [3]: 7%
Population Healthy Nuclei (%) [3]: 75%
Population Hoechst High Intensity Objects (%) [3]: 12%
Population Membrane Permeable-Phenotype (%) [3]: 0%
Population Mitochondria Different-Phenotype (%) [3]: 82%
Population Mitotic Cells (%) [3]: 42%
Population Normal (%) [3]: 87%
Population Pyknosed Nuclei (%) [3]: 17%
Population Tubulin-Different-Phenotype (%) [3]: 62%
Total Cell Count [3]: 307
Population Apoptotic (%) [4]: 70%
Population Fragmented Nuclei (%) [4]: 6%
Population Healthy Nuclei (%) [4]: 73%
Population Hoechst High Intensity Objects (%) [4]: 14%
Population Membrane Permeable-Phenotype (%) [4]: 1%
Population Mitochondria Different-Phenotype (%) [4]: 85%
Population Mitotic Cells (%) [4]: 29%
Population Normal (%) [4]: 85%
Population Pyknosed Nuclei (%) [4]: 20%
Population Tubulin-Different-Phenotype (%) [4]: 63%
Total Cell Count [4]: 388
Population Apoptotic (%) [5]: 36%
Population Fragmented Nuclei (%) [5]: 5%
Population Healthy Nuclei (%) [5]: 76%
Population Hoechst High Intensity Objects (%) [5]: 6%
Population Membrane Permeable-Phenotype (%) [5]: 2%
Population Mitochondria Different-Phenotype (%) [5]: 38%
Population Mitotic Cells (%) [5]: 63%
Population Normal (%) [5]: 93%
Population Pyknosed Nuclei (%) [5]: 17%
Population Tubulin-Different-Phenotype (%) [5]: 34%
Total Cell Count [5]: 450
Population Apoptotic (%) [6]: 37%
Population Fragmented Nuclei (%) [6]: 7%
Population Healthy Nuclei (%) [6]: 79%
Population Hoechst High Intensity Objects (%) [6]: 4%
Population Membrane Permeable-Phenotype (%) [6]: 0%
Population Mitochondria Different-Phenotype (%) [6]: 44%
Population Mitotic Cells (%) [6]: 62%
Population Normal (%) [6]: 95%
Population Pyknosed Nuclei (%) [6]: 12%
Population Tubulin-Different-Phenotype (%) [6]: 23%
Total Cell Count [6]: 456
Population Apoptotic (%) [7]: 65%
Population Fragmented Nuclei (%) [7]: 8%
Population Healthy Nuclei (%) [7]: 68%
Population Hoechst High Intensity Objects (%) [7]: 14%
Population Membrane Permeable-Phenotype (%) [7]: 0%
Population Mitochondria Different-Phenotype (%) [7]: 94%
Population Mitotic Cells (%) [7]: 34%
Population Normal (%) [7]: 85%
Population Pyknosed Nuclei (%) [7]: 22%
Population Tubulin-Different-Phenotype (%) [7]: 62%
Total Cell Count [7]: 319
Population Apoptotic (%) [8]: 73%
Population Fragmented Nuclei (%) [8]: 4%
Population Hoechst High Intensity Objects (%) [8]: 13%
Population Mitochondria Different-Phenotype (%) [8]: 89%
Population Mitotic Cells (%) [8]: 26%
Population Normal (%) [8]: 86%
Population Pyknosed Nuclei (%) [8]: 26%
Population Tubulin-Different-Phenotype (%) [8]: 61%
Total Cell Count [8]: 391
Population Apoptotic (%) [9]: 31%
Population Fragmented Nuclei (%) [9]: 10%
Population Healthy Nuclei (%) [9]: 79%
Population Hoechst High Intensity Objects (%) [9]: 4%
Population Membrane Permeable-Phenotype (%) [9]: 1%
Population Mitochondria Different-Phenotype (%) [9]: 32%
Population Mitotic Cells (%) [9]: 68%
Population Normal (%) [9]: 95%
Population Pyknosed Nuclei (%) [9]: 10%
Population Tubulin-Different-Phenotype (%) [9]: 23%
Total Cell Count [9]: 621
Population Apoptotic (%) [10]: 32%
Population Fragmented Nuclei (%) [10]: 11%
Population Healthy Nuclei (%) [10]: 80%
Population Hoechst High Intensity Objects (%) [10]: 3%
Population Membrane Permeable-Phenotype (%) [10]: 2%
Population Mitochondria Different-Phenotype (%) [10]: 23%
Population Mitotic Cells (%) [10]: 67%
Population Normal (%) [10]: 96%
Population Pyknosed Nuclei (%) [10]: 8%
Population Tubulin-Different-Phenotype (%) [10]: 18%
Total Cell Count [10]: 787
Population Apoptotic (%) [11]: 66%
Population Fragmented Nuclei (%) [11]: 11%
Population Healthy Nuclei (%) [11]: 68%
Population Hoechst High Intensity Objects (%) [11]: 12%
Population Membrane Permeable-Phenotype (%) [11]: 0%
Population Mitochondria Different-Phenotype (%) [11]: 89%
Population Mitotic Cells (%) [11]: 33%
Population Normal (%) [11]: 87%
Population Pyknosed Nuclei (%) [11]: 20%
Population Tubulin-Different-Phenotype (%) [11]: 67%
Total Cell Count [11]: 406
Population Apoptotic (%) [12]: 63%
Population Fragmented Nuclei (%) [12]: 12%
Population Healthy Nuclei (%) [12]: 73%
Population Hoechst High Intensity Objects (%) [12]: 10%
Population Mitochondria Different-Phenotype (%) [12]: 88%
Population Mitotic Cells (%) [12]: 36%
Population Normal (%) [12]: 89%
Population Pyknosed Nuclei (%) [12]: 14%
Population Tubulin-Different-Phenotype (%) [12]: 64%
Total Cell Count [12]: 423
